Reference: ChEMBL document CHEMBL4261585, “Synthesis of 1,2,3-triazole linked 4(3H)-Quinazolinones as potent antibacterial agents against multidrug-resistant Staphylococcus aureus” (Eur J Med Chem, 2018)
In brackets after ≈: the same amount, converted by molar mass. Where a SMILES comes first, the peptide text is derived from it. Bridges are numbered along the chain shown (N, C = ends). [ ]: non-standard residue; d: D form. Dab = NCC[C@H](N)C(=O)O

How the values were obtained:
Format in all cases: functional
Escherichia coli = assay: Antibacterial activity against Escherichia coli ATCC 25922 after 16 to 18 hrs by CLSI method
How it was run: (§1)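 Broth microdilution MIC per CLSI. A single colony from Mueller-Hinton agar is grown overnight in cation-supplemented Mueller-Hinton broth (37 °C, shaking, 18–24 h). Incubation is 37 °C for 16–18 h. MIC is the lowest concentration with no visible growth. Three independent runs, each in duplicate.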

[1] = system: Mycolicibacterium fortuitum; assay: Antimycobacterial activity against Mycobacterium fortuitum by pesto blue-dye based broth microdilution assay
[2] = system: Mycobacteroides abscessus; assay: Antimycobacterial activity against Mycobacterium abscessus by pesto blue-dye based broth microdilution assay
Klebsiella pneumoniae = assay: Antibacterial activity against Klebsiella pneumoniae ATCC BAA-1705 after 16 to 18 hrs by CLSI method; how it was run: as §1
[3] = system: Mycobacterium tuberculosis; assay: Antimycobacterial activity against Mycobacterium tuberculosis H37Rv ATCC 27294 after 7 days by pesto blue-dye based broth microdilution assay; conditions: H37Rv ATCC 27294, 168 h
How it was run: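 Broth microdilution in Middlebrook 7H9 with 10% ADC-Tween-80 (0.2% glycerol, 0.05% Tween-80). Compound is added from 10 mg/mL DMSO stocks as two-fold dilutions, 64–0.5 mg/L. Plates are incubated 7 days at 37 °C and read with PrestoBlue resazurin dye. MIC is the lowest concentration inhibiting visible growth, three replicates in duplicate.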

Mycobacteroides chelonae = assay: Antimycobacterial activity against Mycobacterium chelonae by pesto blue-dye based broth microdilution assay
Staphylococcus aureus = assay: Antibacterial activity against Staphylococcus aureus ATCC 29213 after 16 to 18 hrs by CLSI method; how it was run: as §1
Acinetobacter baumannii = assay: Antibacterial activity against Acinetobacter baumannii BAA-1605 after 16 to 18 hrs by CLSI method; how it was run: as §1
Pseudomonas aeruginosa = assay: Antibacterial activity against Pseudomonas aeruginosa ATCC 27853 after 16 to 18 hrs by CLSI method; how it was run: as §1

Row | Compound | MIC (Escherichia coli) [µg/mL] | MIC [1] [µg/mL] | MIC [2] [µg/mL] | MIC (Klebsiella pneumoniae) [µg/mL] | MIC [3] [µg/mL] | MIC (Mycobacteroides chelonae) [µg/mL] | MIC (Staphylococcus aureus) [µg/mL] | MIC (Acinetobacter baumannii) [µg/mL] | MIC (Pseudomonas aeruginosa) [µg/mL]
1 | COc1ccc(-n2cc(COc3cccc(-n4c(/C=C/c5ccc(C#N)cc5)nc5ccccc5c4=O)c3)nn2)cc1 | > 64 | > 64 | > 64 | > 64 | > 64 | > 64 | 4 (≈ 7.24 µM) | > 64 | > 64
2 | Cc1cc([N+](=O)[O-])ccc1-n1cc(COc2cccc(-n3c(C)nc4ccccc4c3=O)c2)nn1 | > 64 | > 64 | > 64 | > 64 | 32 (≈ 68.3 µM) | > 64 | > 64 | > 64 | > 64
3 | COc1cc(-n2cc(COc3cccc(-n4c(C)nc5ccccc5c4=O)c3)nn2)cc(OC)c1OC | > 64 | > 64 | > 64 | > 64 | > 64 | > 64 | > 64 | > 64 | > 64
4 | Cc1nc2ccccc2c(=O)n1-c1cccc(OCc2cn(-c3cccc(C(=O)O)c3)nn2)c1 | > 64 | > 64 | > 64 | > 64 | > 64 | > 64 | > 64 | > 64 | > 64
5 | N#Cc1ccc(/C=C/c2nc3ccccc3c(=O)n2-c2ccc(OCc3cn(Cc4ccc(Br)cc4)nn3)cc2)cc1 | > 64 | > 64 | > 64 | > 64 | > 64 | > 64 | > 64 | > 64 | > 64
6 | N#Cc1ccc(/C=C/c2nc3ccccc3c(=O)n2-c2cccc(-n3cc(-c4ccccc4)nn3)c2)cc1 | > 64 | > 64 | > 64 | > 64 | > 64 | > 64 | > 64 | > 64 | > 64
7 | CCC(C)(C)c1ccc(OCc2cn(-c3cccc(-n4c(C)nc5ccccc5c4=O)c3)nn2)cc1 | > 64 | > 64 | > 64 | > 64 | > 64 | > 64 | > 64 | > 64 | > 64
8 | Cc1cccc(-n2cc(COc3cccc(-n4c(C)nc5ccccc5c4=O)c3)nn2)c1 | > 64 | > 64 | > 64 | > 64 | > 64 | > 64 | > 64 | > 64 | > 64
9 | N#Cc1ccc(/C=C/c2nc3ccccc3c(=O)n2-c2cccc(OCc3cn(Cc4cccc(Br)c4)nn3)c2)cc1 | > 64 | > 64 | > 64 | > 64 | > 64 | > 64 | 0.5 (≈ 0.812 µM) | > 64 | > 64
10 | Cc1ccc(C)c(OCc2cn(-c3cccc(-n4c(C)nc5ccccc5c4=O)c3)nn2)c1 | > 64 | > 64 | > 64 | > 64 | > 64 | > 64 | > 64 | > 64 | > 64
11 | N#Cc1ccc(/C=C/c2nc3ccccc3c(=O)n2-c2cccc(OCc3cn(Cc4ccc(Br)cc4)nn3)c2)cc1 | > 64 | > 64 | > 64 | > 64 | > 64 | > 64 | 16 (≈ 26 µM) | > 64 | > 64
12 | CCC(C)(C)c1ccc(OCc2cn(-c3cccc(-n4c(/C=C/c5ccc(C#N)cc5)nc5ccccc5c4=O)c3)nn2)cc1 | > 64 | > 64 | > 64 | > 64 |  | > 64 | > 64 | > 64 | > 64
13 | CC(C)C[C@@H]1NC(=O)[C@@H](Cc2ccccc2)NC(=O)[C@H](CCN)NC(=O)[C@@H](NC(=O)[C@H](CCN)NC(=O)[C@@H](N)[C@@H](C)O)CCNC(=O)[C@H]([C@@H](C)O)NC(=O)[C@H](CCN)NC(=O)[C@H](CCN)NC1=O [POLYMYXIN B NONAPEPTIDE] (H-T[Dab][Dab][Dab][dF]L[Dab][Dab]T; lactam 3-C) | > 128 |  |  |  |  |  |  | > 128 | 
14 | Cc1cc(-n2cc(COc3cccc(-n4c(C)nc5ccccc5c4=O)c3)nn2)cc(C)c1C | > 64 | > 64 | > 64 | > 64 | > 64 | > 64 | > 64 | > 64 | > 64
15 | Cc1nc2ccccc2c(=O)n1-c1cccc(OCc2cn(-c3ccc(Cl)cc3)nn2)c1 | > 64 | > 64 | > 64 | > 64 | > 64 | > 64 | > 64 | > 64 | > 64
16 | Cc1nc2ccccc2c(=O)n1-c1cccc(OCc2cn(-c3ccc(O)cc3)nn2)c1 | > 64 | > 64 | > 64 | > 64 | 64 (≈ 150 µM) | > 64 | > 64 | > 64 | > 64
17 | N#Cc1ccc(/C=C/c2nc3ccccc3c(=O)n2-c2cccc(OCc3cn(-c4cccc(C(=O)O)c4)nn3)c2)cc1 | > 64 | > 64 | > 64 | > 64 | > 64 | > 64 | 4 (≈ 7.06 µM) | > 64 | > 64
18 | O=c1c2ccccc2nc(/C=C/c2ccc(Cl)cc2)n1-c1cccc(OCc2cn(-c3cccc(F)c3)nn2)c1 | > 64 | > 64 | > 64 | > 64 | > 64 | > 64 | 4 (≈ 7.27 µM) | > 64 | > 64
19 | N#Cc1ccc(/C=C/c2nc3ccccc3c(=O)n2-c2cccc(OCc3cn(Cc4ccc([N+](=O)[O-])cc4)nn3)c2)cc1 | > 64 | > 64 | > 64 | > 64 | > 64 | > 64 | 2 (≈ 3.44 µM) | > 64 | > 64
20 | Cc1nc2ccccc2c(=O)n1-c1cccc(-n2cc(-c3ccccc3)nn2)c1 | > 64 | > 64 | > 64 | > 64 | > 64 | > 64 | > 64 | > 64 | > 64
21 | Cc1nc2ccccc2c(=O)n1-c1cccc(OCc2cn(-c3ccc(F)c(Cl)c3)nn2)c1 | > 64 | > 64 | > 64 | > 64 | > 64 | > 64 | > 64 | > 64 | > 64
22 | Cc1cccc2c(=O)n(-c3cccc(OCc4cn(-c5cccc(Cl)c5)nn4)c3)c(C)nc12 | > 64 | > 64 | > 64 | > 64 | > 64 | > 64 | > 64 | > 64 | > 64
23 | NNC(=O)c1ccncc1 [ISONIAZID] |  |  |  |  | 0.03 (≈ 0.219 µM) |  |  |  | 
24 | O=c1c2ccccc2nc(/C=C/c2ccc(Cl)cc2)n1-c1cccc(-n2cc(-c3ccccc3)nn2)c1 | > 64 | > 64 | > 64 | > 64 | > 64 | > 64 | > 64 | > 64 | > 64
25 | Cc1nc2ccccc2c(=O)n1-c1cccc(OCc2cn(-c3cccc(O)c3)nn2)c1 | > 64 | > 64 | > 64 | > 64 | > 64 | > 64 | > 64 | > 64 | > 64
26 | COc1ccc(Cn2cc(COc3cccc(-n4c(/C=C/c5ccc(C#N)cc5)nc5ccccc5c4=O)c3)nn2)cc1 | > 64 | > 64 | > 64 | > 64 | > 64 | > 64 | 0.5 (≈ 0.882 µM) | > 64 | > 64
27 | Cc1ccc(-n2cc(COc3cccc(-n4c(C)nc5ccccc5c4=O)c3)nn2)cc1[N+](=O)[O-] | > 64 | > 64 | > 64 | > 64 | > 64 | > 64 | > 64 | > 64 | > 64
28 | Cc1nc2ccccc2c(=O)n1-c1cccc(OCc2cn(-c3ccc(C(=O)O)cc3)nn2)c1 | > 64 | > 64 | > 64 | > 64 | > 64 | > 64 | > 64 | > 64 | > 64
29 | Cc1cccc2c(=O)n(-c3cccc(OCc4cn(-c5cccc(Cl)c5)nn4)c3)c(/C=C/c3ccc(C#N)cc3)nc12 | > 64 | > 64 | > 64 | > 64 | > 64 | > 64 | > 64 | > 64 | > 64
30 | COc1ccc(-n2cc(COc3cccc(-n4c(C)nc5ccccc5c4=O)c3)nn2)cc1 | > 64 | > 64 | > 64 | > 64 | > 64 | > 64 | > 64 | > 64 | > 64
